Experimental findings from ChEMBL document CHEMBL4396941, “Design, synthesis and biological evaluation of benzamide derivatives as novel NTCP inhibitors that induce apoptosis in HepG2 cells” (Bioorg Med Chem Lett, 2019) are described below.

Activity calls are given as the source filed them. No cut-off for these calls is given here.

Assay [1] has as its system Hepatitis B virus. The assay can be described thus: Antiviral activity against hepatitis B virus infected in human HepG2.2.15 cells assessed as reduction in HBeAg secretion at 5 uM incubated for 9 days by ELISA (reference value: 25.13 +/- 1.93 ng/ml). Type of assay: functional.
Assay [2] relates to Hepatitis B virus. In words: Antiviral activity against hepatitis B virus infected in human HepG2.2.15 cells assessed as HBsAg secretion at 5 uM incubated for 9 days by ELISA (reference value: 8.41+/- 0.54 ng/ml). Type of assay: functional. Background: In an ELISA, binding on a coated surface is turned into a signal by an enzyme label.
The subject of assay [3] is Hepatitis B virus. In words: Antiviral activity against hepatitis B virus infected in human HepG2.2.15 cells assessed as reduction in HBV DNA level incubated for 9 days by real time-PCR analysis. Type of assay: functional, organism-based.
Assay [4] relates to HepG2. The assay can be described thus: Antiproliferative activity against human HepG2 cells assessed as inhibition of cell growth incubated for 24 hrs by MTT assay. Type of assay: functional, cell-based. The settings on record: HepG2, 24 h. In outline: (§1)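 HepG2 cells exposed to a range of concentrations for the stated times, then inhibition rate measured by MTT.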
On the technique in general: Tetrazolium dyes change colour on reduction, which living cells bring about.

Assay [5] relates to HepG2. The assay can be described thus: Antiproliferative activity against human HepG2 cells assessed as inhibition of cell growth incubated for 48 hrs by MTT assay. The assay is classed as functional, cell-based. The settings on record: HepG2, 48 h. A digest of the protocol: as §1
The subject of assay [6] is HepG2. The assay can be described thus: Antiproliferative activity against human HepG2 cells assessed as inhibition of cell growth incubated for 72 hrs by MTT assay. Type of assay: functional, cell-based. The note with it: HepG2, 72 h. In outline:
as §1

The subject of assay [7] is HepG2. The assay can be described thus: Induction of apoptosis in human HepG2 cells assessed as downregulation of Bcl2 protein expression at 2.5 to 10 uM incubated for 24 hrs by Western blot analysis. Type of assay: functional, cell-based. In outline:
(§2)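 HepG2 cells treated 24 h at several concentrations; NTCP, PARP, Bax, Bcl-2 and caspase-3 detected by western blot.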

In assay [8] the test system is HepG2. The assay can be described thus: Induction of cell morphological changes in human HepG2 cells assessed as condensed chromatin at 2.5 to 10 uM incubated for 24 hrs by Hoechst 33258 staining based fluorescence microscopy. The assay is classed as functional. A digest of the protocol:
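HepG2 cells treated 24 h at several concentrations, stained with Hoechst 33258, chromatin morphology examined by fluorescence microscopy.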

The subject of assay [9] is HepG2. The assay can be described thus: Induction of apoptosis in human HepG2 cells assessed as increase in PARP cleavage at 2.5 to 10 uM incubated for 24 hrs by Western blot analysis. The assay is classed as functional, cell-based. A digest of the protocol: as §2
For assay [10], the system named is HepG2. The assay can be described thus: Induction of apoptosis in human HepG2 cells assessed as increase in caspase-3 cleavage at 2.5 to 10 uM incubated for 24 hrs by Western blot analysis. Type of assay: functional, cell-based. A digest of the protocol:
as §2
(In western blotting, separated proteins are transferred to a membrane and probed.)

The subject of assay [11] is HepG2. The assay can be described thus: Induction of apoptosis in human HepG2 cells assessed as late apoptotic cells at 2.5 uM incubated for 24 hrs by annexin -V/propidium iodide staining based flow cytometry (reference value: 4.72%). The assay is classed as functional.
For assay [12], the system named is HepG2. In words: Induction of apoptosis in human HepG2 cells assessed as early apoptotic cells at 5 uM incubated for 24 hrs by annexin -V/propidium iodide staining based flow cytometry (reference value: 2.23%). The assay is classed as functional.
The test system of assay [13] is HepG2. The assay can be described thus: Induction of apoptosis in human HepG2 cells assessed as early apoptotic cells at 10 uM incubated for 24 hrs by annexin -V/propidium iodide staining based flow cytometry (reference value: 2.23%). The assay is classed as functional.
For assay [14], the system named is HepG2. In words: Induction of apoptosis in human HepG2 cells assessed as late apoptotic cells at 10 uM incubated for 24 hrs by annexin -V/propidium iodide staining based flow cytometry (reference value: 4.72%). The assay is classed as functional.
The test system of assay [15] is HepG2. In words: Induction of apoptosis in human HepG2 cells assessed as upregulation of Bax protein expression at 2.5 to 10 uM incubated for 24 hrs by Western blot analysis. The assay is classed as functional, cell-based. In outline: as §2
Assay [16] concerns HepG2. The assay can be described thus: Induction of apoptosis in human HepG2 cells assessed as late apoptotic cells at 5 uM incubated for 24 hrs by annexin -V/propidium iodide staining based flow cytometry (reference value: 4.72%). Type of assay: functional.
In assay [17] the test system is HepG2. In words: Induction of apoptosis in human HepG2 cells assessed as early apoptotic cells at 2.5 uM incubated for 24 hrs by annexin -V/propidium iodide staining based flow cytometry (reference value: 2.23%). Type of assay: functional.
Assay [18] has as its system HepG2. The assay can be described thus: Inhibition of NTCP protein expression in human HepG2 cells at 2.5 to 10 uM incubated for 24 hrs by western blot analysis. Type of assay: functional, cell-based. In outline: as §2
Assay [19] deals with T1, Hepatic sodium/bile acid cotransporter (Homo sapiens, UniProt Q14973).
T1 sequence (Q14973 whole entry): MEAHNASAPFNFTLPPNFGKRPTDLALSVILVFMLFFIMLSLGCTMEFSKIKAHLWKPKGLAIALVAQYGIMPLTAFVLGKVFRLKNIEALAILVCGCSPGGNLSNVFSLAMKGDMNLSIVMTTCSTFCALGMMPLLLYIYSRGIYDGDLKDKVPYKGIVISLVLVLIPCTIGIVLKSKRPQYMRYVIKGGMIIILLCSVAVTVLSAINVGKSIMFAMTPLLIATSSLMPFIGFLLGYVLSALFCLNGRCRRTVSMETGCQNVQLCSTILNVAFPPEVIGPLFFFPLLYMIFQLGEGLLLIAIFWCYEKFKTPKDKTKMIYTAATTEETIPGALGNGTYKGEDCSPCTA
The assay can be described thus: Inhibition of human recombinant NTCP expressed in CHO cells assessed as reduction in [3H]taurocholate uptake incubated for 2 mins by scintillation counting method. Type of assay: cell-based.

Assay [20] addresses T1, Hepatic sodium/bile acid cotransporter. In words: Inhibition of NTCP in human hepatocytes assessed as reduction in Na+-dependent [3H]taurocholate uptake measured at 45s following compound addition by liquid scintillation counting method. Type of assay: cell-based.
The target is the same in assay [21]. In words: Inhibition of human recombinant NTCP expressed in CHO cells assessed as reduction in [3H]taurocholate uptake preincubated for 1 hr by radioactive scintillation counting method. The assay is classed as cell-based.
Assay [22] shares this target. In words: Inhibition of NTCP in human hepatocytes. Type of assay: cell-based.

For orientation: IC50 means the concentration at which inhibition is half-maximal.

On to `O=C(CNC(=O)c1cccnc1Cl)N/N=C/c1cccc(OCc2ccccc2Cl)c1`, for which the Activity was determined as 6.43 ng/mL in the assay on Hepatitis B virus [1] and 2.05 ng/mL in the assay on Hepatitis B virus [2]. In addition, in the assay with Hepatitis B virus [3], the inhibition result was “Active”. Moreover, the IC50 in the assay on HepG2 [4] was determined as 3.1 µM.

For `Cc1ccc(C(=O)NCC(=O)N/N=C/c2ccccc2OCc2cc3c(cc2Cl)OCO3)cc1`, the values for the IC50 in the assay on HepG2 [5], in the assay with HepG2 [6] and in the assay on HepG2 [4] were 1.2 µM, 0.9 µM and 2.8 µM, respectively. Also, the Activity with Hepatitis B virus [1] amounted to 7.43 ng/mL; with Hepatitis B virus [2], 1.93 ng/mL; in the assay on HepG2 [11], 15.33%; in the assay on HepG2 [12] it was 5.39%; in the assay with HepG2 [13] it was 5.99%; in the assay with HepG2 [14], 30.48%. Moreover, the Activity in the assay on HepG2 [16] amounted to 21.66%; in the assay on HepG2 [17], 4.73%. Moreover, the inhibition entry in the assay with Hepatitis B virus [3] and in the assay with HepG2 [18] was “Active” each time. Besides, the outcome in the assay with HepG2 [7], in the assay on HepG2 [8], in the assay with HepG2 [9], in the assay with HepG2 [10] and in the assay on HepG2 [15] was Active.

Turning to `CC(C)n1c(/C=C/C(O)CC(O)CC(=O)O)c(-c2ccc(F)cc2)c2ccccc21` (configuration not stated) [FLUVASTATIN], the IC50 in assay [19] was found to be 40 µM.

Regarding `COc1ccccc1Oc1c(NS(=O)(=O)c2ccc(C(C)(C)C)cc2)nc(-c2ncccn2)nc1OCCO` [BOSENTAN], the IC50 in [20] is 30 µM.

In the case of `O=C(CNC(=O)c1cccnc1Cl)N/N=C/c1ccc(OCc2ccccc2Cl)cc1`, the Activity with Hepatitis B virus [1] stood at 7.36 ng/mL; in the assay with Hepatitis B virus [2], 2.48 ng/mL. The inhibition entry with Hepatitis B virus [3] was “Active”. Moreover, the IC50 with HepG2 [4] worked out at 4.7 µM.

On to `CCCNS(=O)(=O)Nc1ncnc(OCCOc2ncc(Br)cn2)c1-c1ccc(Br)cc1`, for which the IC50 in assay [21] was determined as 10 µM.

In the case of `N#Cc1ccc(C(=O)NCC(=O)N/N=C/c2ccccc2OCc2ccccc2Cl)cc1`, the values for the Activity with Hepatitis B virus [1] and in the assay on Hepatitis B virus [2] were 25.22 ng/mL and 8.33 ng/mL, respectively. Further, the IC50 in the assay with HepG2 [4] was greater than 50 µM.

On to `Cc1ccc(C(=O)NCC(=O)N/N=C/c2ccc(OCc3ccccc3Cl)cc2)cc1`, for which the Activity with Hepatitis B virus [1] is 14.29 ng/mL; in the assay on Hepatitis B virus [2] it was 4.83 ng/mL. Further, the half-inhibitory concentration (IC50) in the assay on HepG2 [4] came to 28.1 µM.

`Cc1ccc(C(=O)NCC(=O)N/N=C/c2ccccc2OCc2ccc(Cl)cc2)cc1`: the Activity in the assay on Hepatitis B virus [1] is 22.99 ng/mL; in the assay on Hepatitis B virus [2], 7.79 ng/mL. In addition, the IC50 in the assay on HepG2 [4] was greater than 50 µM.

`Cc1cc(OCCCS(C)(=O)=O)cc(C)c1-c1cccc(COc2ccc3c(c2)OC[C@H]3CC(=O)O)c1`: 2 µM corresponded to half-maximal inhibition in assay [22] (IC50).

Consider `COc1ccc(COc2ccccc2/C=N/NC(=O)CNC(=O)c2ccc(C)cc2)cc1`, for which the Activity amounted to 23.04 ng/mL with Hepatitis B virus [1] and 7.66 ng/mL in the assay with Hepatitis B virus [2]. In addition, in the assay with HepG2 [4], the IC50 was greater than 50 µM.

As for `CCN(CC)c1ccc(/C=N/NC(=O)CNC(=O)c2ccc(F)cc2)c(OCc2ccccc2Cl)c1`, the Activity in the assay with Hepatitis B virus [1] stood at 24.34 ng/mL; in the assay with Hepatitis B virus [2] it was 8.04 ng/mL. Also, the IC50 with HepG2 [4] was greater than 50 µM.

`COc1ccc(/C=N/NC(=O)CNC(=O)c2ccc(C#N)cc2)c(OCc2ccccc2Cl)c1`: the figures for the Activity in the assay with Hepatitis B virus [1] and in the assay on Hepatitis B virus [2] were 25.47 ng/mL and 8.29 ng/mL, respectively. Besides, in the assay with HepG2 [4], the IC50 was greater than 50 µM.

For the molecule `O=C(CNC(=O)c1ccc(-c2ccccc2)cc1)N/N=C/c1ccc(OCc2cc3c(cc2Cl)OCO3)cc1`, the Activity in the assay on Hepatitis B virus [1] came to 23.8 ng/mL; in the assay on Hepatitis B virus [2], 7.66 ng/mL. Also, the IC50 in the assay with HepG2 [4] is greater than 50 µM.

With `CCN(CC)c1ccc(/C=N/NC(=O)CNC(=O)c2ccc(C#N)cc2)c(OCc2ccccc2Cl)c1`, the Activity stood at 24.86 ng/mL in the assay on Hepatitis B virus [1] and 8.17 ng/mL in the assay on Hepatitis B virus [2]. For the same molecule, the IC50 with HepG2 [4] is greater than 50 µM.

With `O=C(CNC(=O)c1cccnc1Cl)N/N=C/c1ccccc1OCc1ccccc1Cl`, the Activity in the assay on Hepatitis B virus [1] is 12.55 ng/mL; with Hepatitis B virus [2], 4.08 ng/mL. Also, in the assay on HepG2 [4], the IC50 is 16.9 µM.
